Assay results as given in paper PMC8148075 (Acta Pharmaceutica Sinica. B, 2020).
Peptide text beside a SMILES is read from it. * marks the point of attachment. Cbz = O=C(OCc1ccccc1)*; CH2F = FC*

Key:
ECa109 cells [1] = assay: Annexin V-FITC/PI flow cytometry apoptosis assay, ECa109; format: cell-based, human; conditions: ECa109, CQ 20 μmol/L alone, 72 h, Fig. 5D
EC9706 cells [2] = assay: Annexin V-FITC/PI flow cytometry apoptosis assay, EC9706; format: cell-based, human; conditions: EC9706, CQ 20 μmol/L alone, 72 h, Fig. 5D
[3] = tested on: LC3B-II, P62, ATG3, ATG5, ATG7; assay: Western blot of autophagy proteins in ESCC cells; format: cell-based, human; conditions: ECa109 and EC9706 cells
NRF2, HO-1 = assay: Western blot of NRF2; format: cell-based, human; conditions: ECa109 and EC9706 cells
[4] = Toxicity evaluation in xenograft mice; format: in vivo, athymic BALB/c male nude mice; conditions: for HCT / HGB / MCH / MCHC / MCV / MPV / PLT / RBC / RDW / WBC: blood of xenograft mice, end of treatment; for Toxicity to nude mice (overall): therapeutic doses: SFN 5 mg/kg, CQ 60 mg/kg i.p. every other day, two weeks
ECa109 cells [5] = assay: CCK-8 cell proliferation assay, ECa109; format: cell-based, human; conditions: for IC50: Homo sapiens
Outline: (§1)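 Cells were kept in RPMI-1640 with 10% FBS, penicillin and streptomycin at 37 °C and 5% CO2. They were seeded in 96-well plates and exposed to the test compound over graded concentrations (e.g., 0–80 μmol/L) for 24, 48 or 72 h, alone or with modulators. CCK-8 reagent was then added, and optical density was read after a further 4 h. n = 3.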

EC9706 cells [6] = assay: CCK-8 cell proliferation assay, EC9706; format: cell-based, human; conditions: for IC50: Homo sapiens
Outline: as §1

ECa109 cells [7] = assay: Clonogenic assay, ECa109; format: cell-based, human
Outline: (§2)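 Cells in RPMI-1640 with 10% FBS at 37 °C, 5% CO2, seeded at 1 × 10³ cells/well in 6-well plates. Exposed to test compound (0, 5, 10 μmol/L) and grown 7 days. Colonies rinsed with PBS three times, fixed in 4% paraformaldehyde for 20 min, stained with 1% crystal violet for 30 min, then counted. Three independent experiments.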

EC9706 cells [8] = assay: Clonogenic assay, EC9706; format: cell-based, human
Outline: as §2

Het-1A cells = assay: CCK-8 cell proliferation assay, Het-1A; format: cell-based; conditions: Homo sapiens
[9] = tested on: cleaved-caspase 9, BAX, BCL-2; assay: Western blot of apoptotic markers in ESCC cells; format: cell-based, human; conditions: ECa109 and EC9706 cells, SFN 10 μmol/L, 0-24 h, Fig. 2B
Outline: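 ECa109 and EC9706 cells were exposed to 10 μmol/L test compound for 0, 3, 6, 12 and 24 h. Equal protein (30 μg) was separated by SDS-PAGE and transferred to nitrocellulose. Membranes were blocked in 5% skimmed milk for 2 h at room temperature, given primary antibody overnight at 4 °C and secondary antibody for 2 h. Detection by ECL, bands quantified by densitometry, n = 3.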

ECa109 xenografts = assay: ECa109 xenograft in nude mice, anti-tumor efficiency; format: in vivo, athymic BALB/c male nude mice; conditions: ECa109 xenograft tumors, Fig. 7D
Outline: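 Male athymic BALB/c nude mice (4–6 weeks old, acclimatised 1 week) received 1 × 10^7 ECa109 cells in 0.2 mL PBS subcutaneously into the right flank. At 90–120 mm3, mice were randomised (n = 5): saline, test compound 5 mg/kg, autophagy inhibitor 60 mg/kg, or combination, i.p. every other day for two weeks. Paraffin sections of fixed tumours were TUNEL-stained; brown positive cells were counted per 1500 tumour cells.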

[10] = tested on: mRFP-GFP-LC3 puncta (autophagosomes, autolysosomes); assay: mRFP-GFP-LC3 adenovirus autophagy flux, confocal microscopy; format: cell-based, human; conditions: ECa109 and EC9706 cells, SFN 10 μmol/L or bafilomycin A1 100 nmol/L, 24 h, Fig. 3D
Outline: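 ECa109 and EC9706 cells (3 × 10⁵/well) were infected with mRFP-GFP-LC3 adenovirus for 48 h, then replated on glass-bottom dishes at 1 × 10⁴ cells/well. Treated with 10 μmol/L test compound or 100 nmol/L bafilomycin A1 for 24 h, fixed in 4% paraformaldehyde for 20 min and imaged by confocal microscopy. Yellow (green+red) puncta were scored as autophagosomes and red as autolysosomes, n = 3.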

[11] = tested on: LC3, P62, NRF2, HO-1, BCL-2, BAX, cleaved-caspase 9; assay: Western blot of tumor tissues from xenograft mice; format: in vivo, athymic BALB/c male nude mice; conditions: SFN 5 mg/kg, Fig. 7G
Outline: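 Male athymic BALB/c nude mice, 4–6 weeks old, received 1 × 10⁷ ECa109 cells in 0.2 mL PBS s.c. in the right flank. […] Excised tumors were stored at −80 °C and immunoblotted (ECL detection), n = 3.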

[12] = organ weight/body weight × 100, xenograft mice, SFN 5 mg/kg, CQ 60 mg/kg i.p.

CCN(CC)CCCC(C)Nc1ccnc2cc(Cl)ccc12 (stereo not shown) [CQ, chloroquine, reference compound]
Effect on cell apoptosis (ECa109 cells [1]): no obvious effects on cell apoptosis | Effect on cell apoptosis (EC9706 cells [2]): no obvious effects on cell apoptosis | Expression of LC3B-II and P62 ([3]; CQ 20 μmol/L alone, Fig. 3C): promoted expression LC3B-II and P62 | Effect of CQ on SFN-induced NRF2 in nucleus (NRF2, HO-1; CQ 20 μmol/L combined with SFN 10 μmol/L, 48 h, Fig. 5F): markedly inhibited the activation of SFN to NRF2 | HCT ([4]; SFN 5 mg/kg, CQ 60 mg/kg i.p.): 43.05 ± 1.75% | HGB ([4]; SFN 5 mg/kg, CQ 60 mg/kg i.p.): 140.67 ± 6.31 g/L | MCH ([4]; SFN 5 mg/kg, CQ 60 mg/kg i.p.): 15.28 ± 0.28 pg | MCHC ([4]; SFN 5 mg/kg, CQ 60 mg/kg i.p.): 326.67 ± 4.50 g/L | MCV ([4]; SFN 5 mg/kg, CQ 60 mg/kg i.p.): 50.10 ± 0.78 fL | MPV ([4]; SFN 5 mg/kg, CQ 60 mg/kg i.p.): 6.52 ± 0.13 fL | PLT ([4]; SFN 5 mg/kg, CQ 60 mg/kg i.p.): 941.00 ± 45.99 × 10^9/L | RBC ([4]; SFN 5 mg/kg, CQ 60 mg/kg i.p.): 8.60 ± 0.38 × 10^12/L | RDW ([4]; SFN 5 mg/kg, CQ 60 mg/kg i.p.): 16.38 ± 0.08% | WBC ([4]; SFN 5 mg/kg, CQ 60 mg/kg i.p.): 4.71 ± 0.99 × 10^9/L | Toxicity to nude mice (overall) [4]: no obvious toxicity

Cc1ccccc1C(=O)N1CCc2cc(-c3nc(NC(=O)Cc4ccc5c(c4)OCO5)sc3C)ccc21 [ML385, reference compound]
Effect on cell viability (CCK-8) (ECa109 cells [5]; ECa109, ML385 0-200 μmol/L, 48 and 72 h, Fig. 4E): significantly inhibited cell viability | Effect on cell viability (CCK-8) (EC9706 cells [6]; EC9706, ML385 0-200 μmol/L, 48 and 72 h, Fig. 4E): significantly inhibited cell viability | Effect on colony formation (ECa109 cells [7]; ECa109, ML385, 7 days, Fig. 4F): significantly inhibited cell viability and colony formation | Effect on colony formation (EC9706 cells [8]; EC9706, ML385, 7 days, Fig. 4F): significantly inhibited cell viability and colony formation | Expression of LC3B-II and P62 ([3]; ML385 20 μmol/L alone, Fig. 4D): inhibited LC3B-II and promoted P62 expression | Expression of NRF2 and HO-1 (NRF2, HO-1; ML385 5-30 μmol/L, Fig. 4C): decreased expression of NRF2 and HO-1 in a dose-dependent manner

C[S+]([O-])CCCCN=C=S (stereo not shown) [SFN, Sulforaphane]
IC50 (ECa109 cells [5]; ECa-109, 24 h): 47.4 ± 1.68 µM | IC50 (ECa109 cells [5]; ECa-109, 48 h): 20.8 ± 1.32 µM | IC50 (ECa109 cells [5]; ECa-109, 72 h): 15.2 ± 1.18 µM | IC50 (EC9706 cells [6]; EC9706, 24 h): 75.3 ± 1.88 µM | IC50 (EC9706 cells [6]; EC9706, 48 h): 41 ± 1.7 µM | IC50 (EC9706 cells [6]; EC9706, 72 h): 17.5 ± 1.24 µM | IC50 (Het-1A cells; 48 h): 34.1 ± 1.53 µM | IC50 (Het-1A cells; 72 h): 21.3 ± 1.33 µM | Effect on colony formation (ECa109 cells [7]; ECa109, SFN 5 and 10 μmol/L, 7 days, Fig. 1C): significantly inhibited the colony formation | Effect on colony formation (EC9706 cells [8]; EC9706, SFN 5 and 10 μmol/L, 7 days, Fig. 1C): significantly inhibited the colony formation | Level of cleaved-caspase 9 [9]: increased the levels of cleaved-caspase 9 in a time-dependent manner | Expression of LC3B-II and P62 ([3]; SFN 10 μmol/L, 0-24 h, Fig. 3A): increased LC3B-II and decreased P62 | Expression of ATG3, ATG5 and ATG7 ([3]; SFN 10 μmol/L, 0-24 h, Fig. 4A): no changes | Expression of NRF2 in nucleus (NRF2, HO-1; SFN 5 and 10 μmol/L, Fig. 4B): increased the expression of NRF2 in nucleus | TUNEL positive cells in tumor tissue compared with control (ECa109 xenografts): large number of TUNEL positive cells | HCT ([4]; SFN 5 mg/kg, CQ 60 mg/kg i.p.): 42.62 ± 4.07% | HGB ([4]; SFN 5 mg/kg, CQ 60 mg/kg i.p.): 139.00 ± 13.78 g/L | MCH ([4]; SFN 5 mg/kg, CQ 60 mg/kg i.p.): 15.20 ± 0.65 pg | MCHC ([4]; SFN 5 mg/kg, CQ 60 mg/kg i.p.): 326.17 ± 3.82 g/L | MCV ([4]; SFN 5 mg/kg, CQ 60 mg/kg i.p.): 49.62 ± 0.55 fL | MPV ([4]; SFN 5 mg/kg, CQ 60 mg/kg i.p.): 6.62 ± 0.17 fL | PLT ([4]; SFN 5 mg/kg, CQ 60 mg/kg i.p.): 867.83 ± 134.68 × 10^9/L | RBC ([4]; SFN 5 mg/kg, CQ 60 mg/kg i.p.): 8.59 ± 0.83 × 10^12/L | RDW ([4]; SFN 5 mg/kg, CQ 60 mg/kg i.p.): 16.18 ± 0.08% | WBC ([4]; SFN 5 mg/kg, CQ 60 mg/kg i.p.): 4.18 ± 0.48 × 10^9/L | Relative organ weight, heart [4, 12]: 0.63 ± 0.13% | Relative organ weight, left kidney [4, 12]: 0.84 ± 0.19% | Relative organ weight, liver [4, 12]: 6.74 ± 0.35% | Relative organ weight, lung [4, 12]: 0.72 ± 0.19% | Relative organ weight, right kidney [4, 12]: 0.98 ± 0.17% | Relative organ weight, spleen [4, 12]: 0.79 ± 0.14% | Toxicity to nude mice (overall) [4]: no obvious toxicity | Fluorescent puncta (yellow = autophagosomes, red = autolysosomes) [10]: many yellow puncta and red puncta | LC3B-II and P62 expression in tumors compared to control [11]: increased of LC3B-Ⅱ and decreased P62 expression

COC(=O)C[C@H](NC(=O)[C@H](C)NC(=O)[C@@H](NC(=O)OCc1ccccc1)C(C)C)C(=O)CF [Z-VAD-FMK, reference compound] (Cbz-Val-Ala-Asp(OMe)-CH2F)
Effect on cell proliferation (CCK-8) (ECa109 cells [5]; ECa109, Z-VAD-FMK 20 μmol/L alone, 48 h, Fig. 2C): no obvious effects on cell proliferation | Effect on cell proliferation (CCK-8) (EC9706 cells [6]; EC9706, Z-VAD-FMK 20 μmol/L alone, 48 h, Fig. 2C): no obvious effects on cell proliferation

CO/C1=C\C(C)=C\[C@@H](C)[C@@H](O)[C@@H](C)C/C(C)=C/C=C/[C@H](OC)[C@@H]([C@@H](C)[C@@H](O)[C@H](C)[C@@]2(O)C[C@@H](O)[C@H](C)[C@@H](C(C)C)O2)OC1=O [bafilomycin A1, reference compound]
Fluorescent puncta (yellow = autophagosomes, red = autolysosomes) [10]: many yellow puncta
